Experiments:
Mus musculus [1] = species: Mus musculus; test: The compound was tested for effective dose for reduction in phenylquinone-induced abdominal constriction; format: functional; settings: Abdomen
Outline: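 Phenylquinone-induced abdominal constriction assay run as an oral dose-response study. The ED50 was derived from reduction of constrictions.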

Mus musculus [2] = test: The compound was tested for reduction in phenylquinone-induced abdominal constriction and is expressed in % reduction at a po (per oral) dose of 70 mg/kg.; format: functional, Abdomen
Outline: (§1)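 Phenylquinone-induced abdominal constriction analgesia assay. A single oral screening dose of 70 mg/kg was given, and the read-out is percent reduction in constrictions versus control. Tebufelone and naproxen served as reference agents.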

Mus musculus [3] = species: Mus musculus; test: The compound was tested for reduction in phenylquinone-induced abdominal constriction; format: functional; settings: Abdomen
Rattus norvegicus = test: Carrageenan paw edema index (CPE index) as ratio of the reduction in paw volume of tested compound relative to the compound tebufelone at peroral dose of 50 mg/kg.; format: functional; settings: route oral
[4] = biological target: T1, Prostaglandin G/H synthase 2 (Homo sapiens, UniProt P35354)
T1 sequence (P35354 whole entry): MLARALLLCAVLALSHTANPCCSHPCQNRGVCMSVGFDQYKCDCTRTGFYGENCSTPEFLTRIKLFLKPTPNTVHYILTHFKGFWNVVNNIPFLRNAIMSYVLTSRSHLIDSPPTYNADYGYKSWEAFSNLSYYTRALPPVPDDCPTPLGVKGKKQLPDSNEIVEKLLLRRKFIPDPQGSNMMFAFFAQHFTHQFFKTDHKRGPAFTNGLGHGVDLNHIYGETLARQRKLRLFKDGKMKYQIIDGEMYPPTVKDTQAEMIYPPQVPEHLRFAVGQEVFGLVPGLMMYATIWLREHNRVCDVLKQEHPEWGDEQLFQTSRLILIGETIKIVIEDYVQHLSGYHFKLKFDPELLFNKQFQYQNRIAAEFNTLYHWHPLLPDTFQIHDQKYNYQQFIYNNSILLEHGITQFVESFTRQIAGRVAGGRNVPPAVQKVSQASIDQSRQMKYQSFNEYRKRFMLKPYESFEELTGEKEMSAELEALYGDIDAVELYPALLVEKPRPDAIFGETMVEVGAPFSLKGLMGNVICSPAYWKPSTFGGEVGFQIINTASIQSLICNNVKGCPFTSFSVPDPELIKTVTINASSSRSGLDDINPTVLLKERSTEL

[5] = biological target: Prostaglandin G/H synthase 1 (Homo sapiens, UniProt P23219); test: Inhibition of Prostaglandin G/H synthase 1 (COX-1).
Prostaglandin G/H synthase 1, sequence (P23219 whole entry): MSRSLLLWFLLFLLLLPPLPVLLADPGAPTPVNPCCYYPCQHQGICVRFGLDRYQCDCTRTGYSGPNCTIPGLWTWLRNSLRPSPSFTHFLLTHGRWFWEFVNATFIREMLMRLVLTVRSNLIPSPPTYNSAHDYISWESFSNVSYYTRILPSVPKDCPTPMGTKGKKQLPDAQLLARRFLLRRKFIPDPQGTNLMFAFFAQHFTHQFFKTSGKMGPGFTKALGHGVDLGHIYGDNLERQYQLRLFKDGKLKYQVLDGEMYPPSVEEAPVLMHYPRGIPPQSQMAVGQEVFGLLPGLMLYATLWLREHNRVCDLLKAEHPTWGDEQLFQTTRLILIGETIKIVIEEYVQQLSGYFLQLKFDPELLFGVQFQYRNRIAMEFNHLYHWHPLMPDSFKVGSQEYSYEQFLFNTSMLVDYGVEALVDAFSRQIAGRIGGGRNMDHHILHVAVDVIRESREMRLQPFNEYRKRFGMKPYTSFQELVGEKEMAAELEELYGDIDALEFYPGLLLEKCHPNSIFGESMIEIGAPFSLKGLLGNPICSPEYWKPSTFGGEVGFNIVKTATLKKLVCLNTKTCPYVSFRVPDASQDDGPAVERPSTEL
Outline: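 Isolated human COX-1 enzyme from platelets. Duplicate samples were each tested in duplicate, and IC50 values were determined.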

[6] = biological target: T2, Polyunsaturated fatty acid 5-lipoxygenase (Rattus norvegicus, UniProt P12527); test: Inhibition of 5-lipoxygenase (LOX)in RBL cells; format: cell-based
T2 sequence (P12527 whole entry): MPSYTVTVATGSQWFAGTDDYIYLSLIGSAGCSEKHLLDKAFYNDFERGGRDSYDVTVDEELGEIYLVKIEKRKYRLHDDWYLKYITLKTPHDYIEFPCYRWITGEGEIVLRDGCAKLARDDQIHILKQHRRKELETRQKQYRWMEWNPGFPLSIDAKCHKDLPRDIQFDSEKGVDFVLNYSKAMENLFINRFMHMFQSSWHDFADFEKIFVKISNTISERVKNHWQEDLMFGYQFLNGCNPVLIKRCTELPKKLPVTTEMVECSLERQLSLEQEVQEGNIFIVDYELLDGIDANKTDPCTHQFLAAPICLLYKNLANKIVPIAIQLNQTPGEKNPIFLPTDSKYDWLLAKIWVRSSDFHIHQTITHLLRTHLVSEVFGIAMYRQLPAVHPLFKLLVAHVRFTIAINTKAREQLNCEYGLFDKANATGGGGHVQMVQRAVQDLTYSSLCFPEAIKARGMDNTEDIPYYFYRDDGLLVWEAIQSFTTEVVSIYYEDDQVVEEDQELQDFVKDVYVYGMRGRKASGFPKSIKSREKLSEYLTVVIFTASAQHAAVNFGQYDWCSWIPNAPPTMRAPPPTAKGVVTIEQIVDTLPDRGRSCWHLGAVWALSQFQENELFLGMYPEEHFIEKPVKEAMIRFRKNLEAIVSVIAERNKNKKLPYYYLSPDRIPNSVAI

Mus musculus [7] = test: The compound was tested for reduction in phenylquinone-induced abdominal constriction and is expressed in % reduction at a po (per pral) dose of 70 mg/kg.; format: functional, Abdomen; outline: as §1

Question: Which ED50 (Mus musculus [1]) does the source give for CC(C)(C)c1cc(C(=O)CCCC2CC2)cc2c1OCC2(C)C here?
Answer: 11 mg/kg

Question: For CCCCC(=O)c1cc(C(C)(C)C)c2c(c1)C(C)(C)CO2, which Reduction (Mus musculus [2]) is on record?
Answer: 38%

Question: CCCC(=O)c1cc(C(C)(C)C)c2c(c1)C(C)(C)CO2 was tested. Which ED50 (Mus musculus [3]) did it give?
Answer: 21 mg/kg

Question: With CC(C)(O)CC(=O)c1cc(C(C)(C)C)c2c(c1)C(C)(C)CO2 as the molecule, how does the CPE index (Rattus norvegicus) read?
Answer: 0.49

Question: Which CPE index (Rattus norvegicus) does the source give for CC(C)(C)c1cc(C(=O)CCCC2CC2)cc2c1SCC2(C)C here?
Answer: 0.74

Question: Which results are given for C#CCCCC(=O)c1cc2c(c(C(C)(C)C)c1)OCC2?
Answer: Reduction (Mus musculus [2]): 67%; CPE index (Rattus norvegicus): 0.84

Question: CCCCC(=O)c1cc(C(C)(C)C)c2c(c1)C(C)(C)CCN2 was tested. Which CPE index (Rattus norvegicus) did it give?
Answer: 0.02

Question: O=C(CCCC1CC1)c1ccc2c(c1)CCO2 was tested. Which CPE index (Rattus norvegicus) did it give?
Answer: 0.13

Question: With CCCCC(=O)c1cc(C(C)(C)C)c2c(c1)C(C)(C)CCO2 as the molecule, how does the ED50 (Mus musculus [1]) read?
Answer: 53 mg/kg

Question: What about the CPE index (Rattus norvegicus) of the same molecule?
Answer: 0.69

Question: How did the CPE index (Rattus norvegicus) turn out when CCCCC(=O)c1ccc2c(c1)CCO2 was run?
Answer: 0

Question: How did the IC50 [4] turn out when CC1(C)COc2ccc(C(=O)CCCC3CC3)cc21 was run?
Answer: 8 µM

Question: What about the IC50 [5] of the same molecule?
Answer: 25 µM

Question: And the CPE index (Rattus norvegicus)?
Answer: 0.5

Question: With CCCC(=O)c1ccc2c(c1)C(C)(C)CO2 as the molecule, how does the CPE index (Rattus norvegicus) read?
Answer: 0.31

Question: What does the source list for CCCC(=O)c1cc(C(C)(C)C)c2c(c1)C(C)(C)CS2?
Answer: ED50 (Mus musculus [1]): 74 mg/kg; IC50 [4]: 0.15 µM; IC50 [5]: 1.5 µM; CPE index (Rattus norvegicus): 1.04

Question: CC(C)(C)c1cc(C(=O)CCCC2CC2)cc2c1NCCC2(C)C was tested. Which CPE index (Rattus norvegicus) did it give?
Answer: 0

Question: CCCCC(=O)c1cc2c(c(C(C)(C)C)c1)OCC2 was tested. Which ED50 (Mus musculus [1]) did it give?
Answer: 0.6 mg/kg

Question: And the CPE index (Rattus norvegicus)?
Answer: 0.69

Question: With CN1CC(C)(C)c2cc(C(=O)CCCC3CC3)cc(C(C)(C)C)c21 as the molecule, how does the CPE index (Rattus norvegicus) read?
Answer: 0.36

Question: What does the source list for CCc1cc(C(=O)CCCC2CC2)cc2c1OCC2(C)C?
Answer: IC50 [6]: 18 µM; IC50 [4]: 5 µM; IC50 [5]: 20 µM

Question: What does the source list for CCCCC(=O)c1cc(C(C)(C)C)c2c(c1)C(C)(C)CCN2C?
Answer: IC50 [4]: 0.3 µM; IC50 [5]: 2 µM; CPE index (Rattus norvegicus): 0.42

Question: For CC(C)(C)c1cc(C(=O)CCCC2CC2)cc2c1OCCC2(C)C, which IC50 [6] is on record?
Answer: 8 µM

Question: And the Reduction (Mus musculus [2])?
Answer: 10%

Question: And the IC50 [4]?
Answer: 3 µM

Question: What about the IC50 [5] of the same molecule?
Answer: 20 µM

Question: What about the CPE index (Rattus norvegicus) of the same molecule?
Answer: 0.57

Question: With CC(C)(C)c1cc(C(=O)CCCC2CC2)cc2c1OCCC2 as the molecule, how does the CPE index (Rattus norvegicus) read?
Answer: 0.05

Question: With CCCCC(=O)c1cc2c(c(C(C)(C)C)c1)OCCC2 as the molecule, how does the CPE index (Rattus norvegicus) read?
Answer: 0.21

Question: How did the ED50 (Mus musculus [1]) turn out when CC(C)(O)CC(=O)c1cc2c(c(C(C)(C)C)c1)OCC2 was run?
Answer: 21 mg/kg

Question: And the CPE index (Rattus norvegicus)?
Answer: 0.98

Question: What does the source list for CC(C)(O)CC(=O)c1cc2c(c(C(C)(C)C)c1)OCCC2?
Answer: Reduction (Mus musculus [2]): 50%; CPE index (Rattus norvegicus): 0.7

Question: Which Reduction (Mus musculus [2]) does the source give for C#CCCCC(=O)c1cc2c(c(C(C)(C)C)c1)OCCC2 here?
Answer: 79%

Question: And the CPE index (Rattus norvegicus)?
Answer: 1.04

Question: Which CPE index (Rattus norvegicus) does the source give for CC(C)(O)CC(=O)c1cc(C(C)(C)C)c2c(c1)C(C)(C)CCO2 here?
Answer: 0.48

Question: What does the source list for C#CCCCC(=O)c1cc(C(C)(C)C)c2c(c1)C(C)(C)CCO2?
Answer: Reduction (Mus musculus [2]): 46%; CPE index (Rattus norvegicus): 0.57

Question: For CCCCC(=O)c1cc(C(C)(C)C)c2c(c1)C(C)(C)CCS2, which Reduction (Mus musculus [7]) is on record?
Answer: 17%

Question: And the IC50 [4]?
Answer: 0.4 µM

Question: And the IC50 [5]?
Answer: 0.4 µM

Question: And the CPE index (Rattus norvegicus)?
Answer: 0.86

Question: With CC(C)(O)CC(=O)c1ccc2c(c1)C(C)(C)CO2 as the molecule, how does the CPE index (Rattus norvegicus) read?
Answer: 0.39

Question: Which results are given for CCCC(=O)c1cc(C(C)(C)C)c2c(c1)C(C)(CC)CO2 (stereo not given)?
Answer: Reduction (Mus musculus [2]): 45%; CPE index (Rattus norvegicus): 0.68

Question: With CC(C)(C)c1cc(C(=O)CCCC2CC2)cc2c1OCC2 as the molecule, how does the IC50 [6] read?
Answer: 12 µM

Question: What about the ED50 (Mus musculus [1]) of the same molecule?
Answer: 6 mg/kg

Question: What about the IC50 [4] of the same molecule?
Answer: 15 µM

Question: And the IC50 [5]?
Answer: 5 µM

Question: What about the CPE index (Rattus norvegicus) of the same molecule?
Answer: 0.5

Question: Which results are given for CC1(C)COc2c(C3CCCC3)cc(C(=O)CCCC3CC3)cc21?
Answer: IC50 [4]: 20 µM; IC50 [5]: > 100 µM; CPE index (Rattus norvegicus): 0.27

Question: With CN1CCC(C)(C)c2cc(C(=O)CCCC3CC3)cc(C(C)(C)C)c21 as the molecule, how does the CPE index (Rattus norvegicus) read?
Answer: 0.37

Question: Which ED50 (Mus musculus [3]) does the source give for COc1ccc2cc([C@H](C)C(=O)O)ccc2c1 [NAPROXEN] here?
Answer: 1.3 mg/kg

Question: And the CPE index (Rattus norvegicus)?
Answer: 1.06

Question: How did the ED50 (Mus musculus [3]) turn out when C#CCCCC(=O)c1cc(C(C)(C)C)c(O)c(C(C)(C)C)c1 [TEBUFELONE] was run?
Answer: 26 mg/kg
